Results published in ChEMBL document CHEMBL4513216, “Probing the Open Global Health Chemical Diversity Library for Multistage-Active Starting Points for Next-Generation Antimalarials” (ACS Infect Dis, 2020).

Test: Toxicity liver stage against HepG2, at 10uM
Assay type: cell-based
Set-up: test concentration 10 uM, cell line HepG2-A16-CD81EGFP
Conditions: human, HepG2-A16-CD81EGFP cells; read-out: INHIBITION
Method in brief: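 Uninfected HepG2-A16-CD81EGFP cells, 3 × 10^3 per well, 1536-well, plated on prespotted compound at 10 μM final, parasite-free screening media added to match infected plates; puromycin 10 μM positive, DMSO 0.5% negative; run in parallel with 48 h PbLuc assay at 37 °C, 5% CO2; viability by CellTiter-Glo luminescence, normalized to controls.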

| Compound | cytotoxicity at 10 µM |
| --- | --- |
| CCNC(=O)N1CCC(c2ccccc2)C1 (stereo not drawn) | -3.57% |
| CN1C(=O)CO[C@H](c2ccc(NC(=O)Cc3cccs3)cc2)[C@H]1CO | 0.931% |
| CC1CCN(C(=O)c2cnc3cc(C(=O)N(C)C)n(C)c3c2)CC1 | 6.14% |
| CSCC[C@H](NC(=O)Cn1ccc2ccc(Cl)cc21)C(=O)O | 6.59% |
| COc1ccc2nnc(CCCC(=O)NCCc3ccccc3)n2n1 | -5.11% |
| O=C(c1cscn1)N1CCC2(CCCN(CCOc3ccccc3)C2)C1 (stereo not drawn) | 1.38% |
| COCCCN1CC2(CCCCN2C(C)=O)CC1=O (stereo not drawn) | 16.3% |
| Cc1cc(F)ccc1C(=O)N1C[C@@H]2COC[C@]2(COCC2CC2)C1 | -146% |
| O=C(NC1CCc2c(ccc(=O)n2CC2CC2)C1)c1ccsc1 (stereo not drawn) | -4.48% |
| O=C(Cc1ccccn1)N1CCC2(CCCN(CC3CCOCC3)C2)C1 (stereo not drawn) | -122% |
| COc1nn(C)c2c1CCCN(S(=O)(=O)c1cccc(F)c1)C2 | -129% |
| O=C(c1cscn1)N1CC[C@@H]2[C@@H]1CCN2c1ccccn1 | 5.95% |
| COC(=O)CNC(=O)CSCc1nc(O)c2cc(C)sc2n1 | 1.45% |
| CCOc1ccc(-n2nnc(C(=O)O)c2-c2ccccn2)cc1 | -9.31% |
| O=C(c1ccsc1)N1C[C@@H]2C[C@@H](c3nnc(C4CC4)o3)O[C@@H]2C1 | -6.15% |
| CO[C@@H]1CC[C@H]2[C@H]1OCCN2C(=O)C1=CCCC1 | -6.34% |
| CCN(Cc1ccccc1)C(=O)c1cc(C2CCCN2C)ccn1 (stereo not drawn) | -14.2% |
| CC(c1cccc(Cl)c1)N1CCN(S(C)(=O)=O)CC1 (stereo not drawn) | 1.81% |
| CC(CN1CCOCC1)NC(=O)Nc1cccnc1-n1cccn1 (stereo not drawn) | -1.7% |
| CN(CCSc1nncn1CC(F)(F)F)c1ccccc1 | -1.86% |
| O=c1cc(CN(CCO)C2CC2)nc2ccccn12 | -1.05% |

| Compound | cytotoxicity at 10 µM |
| --- | --- |
| CN(C)C(=O)Cc1ccc(NCc2nccn2C)cc1 | -8.73% |
| CCN(Cc1ccccn1)C1CCN(c2ccccc2)C1=O (stereo not drawn) | 4.34% |
| Cc1nc(CN2CCN(CCCc3ccccc3)CC2)no1 | 11.7% |
| COCCC(=O)N1CCC(Nc2ncc(Cl)cn2)CC1 | -6.74% |
| CN(C1CCCCC1)S(=O)(=O)NC1CCN(c2ncccn2)CC1 | 6.99% |
| CN(C)c1ncccc1C(=O)N1CCN(C2=NCC(C)(C)S2)CC1 | 5.03% |
| Cc1cccn2c(=O)cc(CN3CCCC3Cn3cncn3)nc12 (stereo not drawn) | 0.714% |
| C[S+]([O-])c1nncn1CC(=O)c1ccc(OC(F)F)cc1 (stereo not drawn) | -8.56% |
| CCN(CC1CN(Cc2ccccn2)CCO1)c1cccnn1 (stereo not drawn) | -6.95% |
| Cc1cnn(CC2CN(CCS(C)(=O)=O)CCO2)c1 (stereo not drawn) | -2.25% |
| Cc1cc(CNC(=O)[C@H]2CCCCN2C(=O)OC(C)(C)C)on1 | -0.82% |
| CCc1nc(CN(C)C2CCN(Cc3nc(C4CC4)no3)C2)no1 (stereo not drawn) | 14.9% |
| CCNC(=O)CN1CCN(c2ccnc3c(F)ccc(F)c23)CC1 | 11.7% |
| NC(=O)c1cnc(NC2CCN(c3ccccc3)CC2)c(Cl)c1 | 6.07% |
| COc1ncc(C)cc1NC(=O)COc1ccccc1F | -9.52% |
| CCN(CC)C(=O)CN(C)C(=O)c1cc(-c2cccc(Cl)c2)no1 | 4.28% |
| O=C(NCCNc1cncc(Br)c1)c1ccc(O)cc1 | 3.73% |
| O=C(Nc1ccc(F)cc1)C1CCc2ccccc2N1 (stereo not drawn) | 2.4% |
| CCOc1nnc(CN(Cc2ccccc2)CC(O)c2ccco2)s1 (stereo not drawn) | -1.57% |
| COCCCNC(=O)Nc1cccc(Cl)c1-n1cccn1 | 1.13% |
| CN(C)C1CN(C(=O)Nc2cccc(OC(F)F)c2)C1 | -0.317% |

| Compound | cytotoxicity at 10 µM |
| --- | --- |
| Brc1cnc(NCc2ccccc2N2CCOCC2)nc1 | 1.3% |
| COc1cncc(N2CCN(Cc3ccncc3Cl)CC2)n1 | 1.66% |
| O=C(c1c(O)cnc2ccccc12)N1CCN(CC(F)F)CC1 | -2.22% |
| CCOc1ccc(CN(C)C(=O)COc2ccc(C)nc2)cc1 | 22.7% |
| CN1CCN(S(=O)(=O)c2cncc(F)c2)c2ccccc2C1 | -3.69% |
| COc1cc(CN(C)C(=O)NCCC2CCCO2)ccc1SC (stereo not drawn) | -13.8% |
| CN(C)CCn1c(=O)oc2ccc(NC(=O)c3cc(Cl)c[nH]3)cc21 | 6.79% |
| OC(CN1CCN(c2ncccn2)CC1)c1cccc(F)c1 (stereo not drawn) | 2.4% |
| CC(C)[C@H](CO)Nc1nccc(-c2c[nH]nc2-c2ccncc2)n1 | -4.66% |
| CCC[C@@H]1CN(c2cncc(C(=O)N3CCOCC3)n2)C[C@H]1N(C)C | 4.63% |
| Cc1cc(C)c(C(=O)N[C@H](C(N)=O)c2ccccc2)c(=O)[nH]1 | -2.06% |
| CC(C)c1noc(C2CCCN2S(=O)(=O)N2CCCCCC2)n1 (stereo not drawn) | 4.73% |
| CC(C)NS(=O)(=O)c1cc(C(=O)O)cc(-c2ccccc2CO)c1 | 0.555% |
| CC(=O)N1CCc2c(nc(-c3cccnc3)nc2N(C)CC(O)CO)C1 (stereo not drawn) | -2.03% |
| CCC(NC(=O)c1cnc(-c2cccnc2)nc1)c1ccnn1C (stereo not drawn) | -2.11% |
| Cc1cc(CN2CCC(CNC(=O)c3ccc4[nH]cnc4c3)C2)[nH]n1 (stereo not drawn) | -145% |
| Cc1nc2sccn2c1C(=O)N1CCc2c(nc(N)[nH]c2=O)C1 | -3.22% |
| CCC(OC)C(=O)N1CCc2nc(NC)nc(C(=O)N3CCCC3)c2C1 (stereo not drawn) | -18.3% |
| CN1CCC(c2nnc(CN3CCC(O)CC3)n2C)CC1 | -8.94% |
| Cc1ccc(CNC(=O)Nc2nccs2)cn1 | -23.8% |
| Cc1nn(C)c(Cl)c1C1CCCN1Cc1nnc(C2CC2)o1 (stereo not drawn) | -6.18% |

| Compound | cytotoxicity at 10 µM |
| --- | --- |
| N#Cc1ccc(CN2CCCCC2Cn2cccn2)cc1 (stereo not drawn) | -8.96% |
| NC(=O)c1cccc(C(=O)N2CCCC(n3ccnc3)C2)c1 (stereo not drawn) | -14% |
| CC(C)c1noc(CN2CCN(C(=O)c3cccc(F)c3)CC2)n1 | -4.27% |
| Cc1nn(C)c(N(C)C)c1CNCc1cccc(Cn2ccnc2)c1 | -12% |
| CCCc1nc(CN2CCCC2c2cnn(C)c2)cs1 (stereo not drawn) | 0.441% |
| Cc1nc(C)n(CC2CCCN2CCOc2ccc(F)cc2)n1 (stereo not drawn) | 3.06% |
| Cn1c(C2CC2)nc2c1CCN(CC(=O)Nc1ccncc1)C2 | -11.8% |
| CC1CN(C)CCN1Cc1cccc(C(=O)N(C)C)c1 (stereo not drawn) | -0.192% |
| CC(C)n1ccnc1CN1CCCN(C(=O)CC2CCCO2)CC1 (stereo not drawn) | -12.8% |
| COCCOc1cccc(C(=O)N2CCCCC2c2nccs2)c1 (stereo not drawn) | -9.5% |
| Cc1ccc(OCCN(C)C(C)c2cccc(S(N)(=O)=O)c2)cc1 (stereo not drawn) | -29.3% |
| Cc1ccoc1C(=O)NC1CCN(C(=O)Nc2ccccn2)CC1 | 1.97% |
| CCc1nc(C2CCCN(C(=O)c3ccc(OC)cc3)C2)no1 (stereo not drawn) | -15.6% |
| CC(O)CN1CCN(C(=O)c2cccc3[nH]ncc23)CC1 (stereo not drawn) | -20.5% |
| CCc1cnc(CN(C(C)=O)C2CCN(CCc3cnn(C)c3)C2)o1 (stereo not drawn) | -5.85% |
| Cc1ccc(CN2Cc3ccnn3CC(C(=O)NCC3CC3)C2)o1 (stereo not drawn) | -15.9% |
| O=C(NCc1cccs1)c1nc2c(o1)CN(CC1CC1)C2 | -2.83% |
| COCCO[C@H]1CCN(Cc2cccnc2)[C@H]1Cc1cccnc1 | 0.0623% |
| Cn1cc(CN2CCC(F)(F)C3(CCN(c4cnccn4)C3)C2)cn1 (stereo not drawn) | -9.93% |
| CNc1nc2cn(CCc3ccccc3)c(=O)c-2c[nH]1 | 7.77% |
